# ChEMBL document CHEMBL1134439, “Radioiodinated styrylbenzenes and thioflavins as probes for amyloid aggregates” (J Med Chem, 2001)
# Assays:
# Mus musculus [1] = assay: Biodistribution was measured in mice lung 5 minutes after intravenous injection of [125I]-labeled styrylbenzene.; assay type: ADME, organism-based; conditions: in vivo
# Procedure, shortened: (§1)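 ICR mice (2-3 months old, 20-30 g) under ether anesthesia received 5-10 µCi ¹²⁵I tracer in 0.15 mL saline by tail-vein injection. Animals were killed by cardiac excision at set times post-injection. Organs were removed, weighed and γ-counted. Values are % dose per organ against diluted injectate aliquots, taking blood and muscle as 7% and 40% of body weight. Mean of 3-4 mice ± SD.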
# Mus musculus [2] = assay: Biodistribution was measured in mice brain 60 minutes after intravenous injection of [125I]-labeled styrylbenzene; assay type: ADME, organism-based; conditions: in vivo, 1 h; procedure, shortened: as §1
# Mus musculus [3] = assay: Biodistribution was measured in mice blood 60 minutes after intravenous injection of [125I]-labeled styrylbenzene.; assay type: ADME, organism-based; conditions: in vivo, 1 h; procedure, shortened: as §1
# Mus musculus [4] = assay: Biodistribution was measured in mice heart 30 minutes after intravenous injection of [125I]-labeled styrylbenzene.; assay type: ADME, organism-based; conditions: in vivo, 0.5 h; procedure, shortened: as §1
# Mus musculus [5] = assay: Biodistribution was measured in mice brain 30 minutes after intravenous injection of [125I]-labeled styrylbenzene; assay type: ADME, organism-based; conditions: in vivo, 0.5 h; procedure, shortened: as §1
# Mus musculus [6] = assay: Biodistribution was measured in mice heart 5 minutes after intravenous injection of [125I]-labeled styrylbenzene.; assay type: ADME, organism-based; conditions: in vivo; procedure, shortened: as §1
# Mus musculus [7] = assay: Biodistribution was measured in mice kidney 60 minutes after intravenous injection of [125I]-labeled styrylbenzene.; assay type: ADME, organism-based; conditions: in vivo, 1 h; procedure, shortened: as §1
# Mus musculus [8] = assay: Biodistribution was measured in mice spleen 60 minutes after intravenous injection of [125I]-labeled styrylbenzene.; assay type: ADME, organism-based; conditions: in vivo, 1 h
# Procedure, shortened: (§2)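 ICR mice (2-3 months old, 20-30 g) under ether anesthesia; 0.15 mL saline containing 5-10 µCi ¹²⁵I tracer injected into tail vein. Sacrifice by cardiac excision at set times; organs removed, weighed, γ-counted. Expressed as % dose per organ versus diluted aliquots of injectate. Mean of three or four mice ± SD.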
# Mus musculus [9] = assay: Biodistribution was measured in mice lung 30 minutes after intravenous injection of [125I]-labeled styrylbenzene.; assay type: ADME, organism-based; conditions: in vivo, 0.5 h; procedure, shortened: as §1
# Mus musculus [10] = assay: Biodistribution was measured in mice muscle 5 minutes after intravenous injection of [125I]-labeled styrylbenzene.; assay type: ADME, organism-based, Muscle tissue; conditions: in vivo; procedure, shortened: as §1
# Mus musculus [11] = assay: Biodistribution was measured in mice skin 30 minutes after intravenous injection of [125I]-labeled styrylbenzene.; assay type: ADME, organism-based, Zone of skin; conditions: in vivo, 0.5 h; procedure, shortened: as §1
# Mus musculus [12] = assay: Biodistribution was measured in mice liver 60 minutes after intravenous injection of [125I]-labeled styrylbenzene.; assay type: ADME, organism-based; conditions: in vivo, 1 h; procedure, shortened: as §1
# Mus musculus [13] = assay: Biodistribution was measured in mice liver 5 minutes after intravenous injection of [125I]-labeled styrylbenzene.; assay type: ADME, organism-based; conditions: in vivo; procedure, shortened: as §1
# Mus musculus [14] = assay: Biodistribution was measured in mice spleen 5 minutes after intravenous injection of [125I]-labeled styrylbenzene.; assay type: ADME, organism-based; conditions: in vivo; procedure, shortened: as §2
# Mus musculus [15] = assay: Biodistribution was measured in mice spleen 30 minutes after intravenous injection of [125I]-labeled styrylbenzene.; assay type: ADME, organism-based; conditions: in vivo, 0.5 h; procedure, shortened: as §2
# Mus musculus [16] = assay: Biodistribution was measured in mice skin 60 minutes after intravenous injection of [125I]-labeled styrylbenzene.; assay type: ADME, organism-based, Zone of skin; conditions: in vivo, 1 h; procedure, shortened: as §1
# Mus musculus [17] = assay: Biodistribution was measured in mice muscle 60 minutes after intravenous injection of [125I]-labeled styrylbenzene.; assay type: ADME, organism-based, Muscle tissue; conditions: in vivo, 1 h; procedure, shortened: as §1
# Mus musculus [18] = assay: Biodistribution was measured in mice muscle 30 minutes after intravenous injection of [125I]-labeled styrylbenzene.; assay type: ADME, organism-based, Muscle tissue; conditions: in vivo, 0.5 h; procedure, shortened: as §1
# Mus musculus [19] = assay: Biodistribution was measured in mice blood 5 minutes after intravenous injection of [125I]-labeled styrylbenzene.; assay type: ADME, organism-based; conditions: in vivo; procedure, shortened: as §1
# Mus musculus [20] = assay: Biodistribution was measured in mice heart 60 minutes after intravenous injection of [125I]-labeled styrylbenzene.; assay type: ADME, organism-based; conditions: in vivo, 1 h; procedure, shortened: as §1
# Mus musculus [21] = assay: Biodistribution was measured in mice lung 60 minutes after intravenous injection of [125I]-labeled styrylbenzene.; assay type: ADME, organism-based; conditions: in vivo, 1 h; procedure, shortened: as §1
# Mus musculus [22] = assay: Biodistribution was measured in mice skin 5 minutes after intravenous injection of [125I]-labeled styrylbenzene.; assay type: ADME, organism-based, Zone of skin; conditions: in vivo; procedure, shortened: as §1
# Mus musculus [23] = assay: Biodistribution was measured in mice brain 5 minutes after intravenous injection of [125I]-labeled styrylbenzene; assay type: ADME, organism-based; conditions: in vivo; procedure, shortened: as §1
# Mus musculus [24] = assay: Biodistribution was measured in mice kidney 30 minutes after intravenous injection of [125I]-labeled styrylbenzene.; assay type: ADME, organism-based; conditions: in vivo, 0.5 h; procedure, shortened: as §1
# Mus musculus [25] = assay: Biodistribution was measured in mice kidney 5 minutes after intravenous injection of [125I]-labeled styrylbenzene.; assay type: ADME, organism-based; conditions: in vivo; procedure, shortened: as §1
# Mus musculus [26] = assay: Biodistribution was measured in mice blood 30 minutes after intravenous injection of [125I]-labeled styrylbenzene.; assay type: ADME, organism-based; conditions: in vivo, 0.5 h; procedure, shortened: as §1
# Mus musculus [27] = assay: Biodistribution was measured in mice liver 30 minutes after intravenous injection of [125I]-labeled styrylbenzene.; assay type: ADME, organism-based; conditions: in vivo, 0.5 h; procedure, shortened: as §1
smiles,measurement,setting,value
O=C(O)c1cc(/C=C/c2ccc(/C=C/c3ccc(O)c(C(=O)O)c3)c(I)c2)ccc1O,Dose/organ,Mus musculus [1],0.81%
same,Dose/organ,Mus musculus [2],0.04%
same,Dose/organ,Mus musculus [3],2.59%
same,Dose/organ,Mus musculus [4],0.17%
same,Dose/organ,Mus musculus [5],0.06%
same,Dose/organ,Mus musculus [6],0.33%
same,Dose/organ,Mus musculus [7],0.63%
same,Dose/organ,Mus musculus [8],0.07%
same,Dose/organ,Mus musculus [9],0.3%
same,Dose/organ,Mus musculus [10],5.68%
same,Dose/organ,Mus musculus [11],4.13%
same,Dose/organ,Mus musculus [12],19.12%
same,Dose/organ,Mus musculus [13],42.68%
same,Dose/organ,Mus musculus [14],0.25%
same,Dose/organ,Mus musculus [15],0.13%
same,Dose/organ,Mus musculus [16],3.66%
same,Dose/organ,Mus musculus [17],2.98%
same,Dose/organ,Mus musculus [18],3.9%
same,Dose/organ,Mus musculus [19],7.57%
same,Dose/organ,Mus musculus [20],0.13%
same,Dose/organ,Mus musculus [21],0.25%
same,Dose/organ,Mus musculus [22],4.02%
same,Dose/organ,Mus musculus [23],0.27%
same,Dose/organ,Mus musculus [24],0.77%
same,Dose/organ,Mus musculus [25],1.67%
same,Dose/organ,Mus musculus [26],2.98%
same,Dose/organ,Mus musculus [27],30.16%
